According to ChEMBL document CHEMBL2385013, “7-Phenyl-imidazoquinolin-4(5H)-one derivatives as selective and orally available mPGES-1 inhibitors” (Bioorg Med Chem, 2013):
Values after ≈ are worked out from the molar mass of the structure shown.

Tests used:
[1] = Solubility of the compound in FaSSIF; assay type: physicochemical
[2] = Permeability of the compound at pH 5 by PAMPA; assay type: ADME; conditions: read-out: permeability
How it was run: (§1)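 Compound was incubated for 4 h between a donor compartment (System Solution, pH 5.0 or 7.4) and an acceptor sink buffer. The distribution was read by UV absorption, and effective permeability coefficients were calculated by a published method.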

[3] = Permeability of the compound at pH 7.4 by PAMPA; assay type: ADME; conditions: read-out: permeability; how it was run: as §1
[4] = Oral bioavailability in rat at 10 mg/kg; assay type: ADME, organism-based; conditions: in vivo
How it was run: (§2)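 Fasted male rats (n = 3) were given 1 mg/kg iv in 5% glucose/0.1 M HCl = 9/1, or 10 mg/kg po as a suspension in 0.5% methyl cellulose. Jugular vein blood was drawn into heparinized syringes at iv pre-dose, 5, 15, 30 min, 1, 2, 4, 6 and 24 h, or at po 15 and 30 min, 1, 2, 4, 6 and 24 h. Plasma was analysed for parent compound. BA = (AUCpo/Dpo)/(AUCiv/Div) × 100.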

[5] = AUC in rat at 10 mg/kg, po; assay type: ADME, organism-based; set-up: dose 10 mg/kg, route oral; conditions: plasma; how it was run: as §2
[6] = Cmax in rat at 10 mg/kg, po; assay type: ADME, organism-based; set-up: dose 10 mg/kg, route oral; conditions: in vivo; how it was run: as §2
[7] = AUC in rat at 1 mg/kg, iv; assay type: ADME, organism-based; set-up: dose 1 mg/kg, route intravenous; conditions: plasma; how it was run: as §2
[8] = Volume of distribution at steady state in rat at 1 mg/kg, iv; assay type: ADME, organism-based; set-up: dose 1 mg/kg, route intravenous; conditions: in vivo, read-out: Vdss; how it was run: as §2

| solubility [1] [µg/mL] | Papp [2] [×10⁻⁶ cm/s] | Papp [3] [×10⁻⁶ cm/s] | bioavailability [4] [%] | AUC [5] [ng·h/mL] | Cmax [6] [ng/mL] | AUC [7] [ng·h/mL] | Vd [8] [L/kg] | Compound |
| --- | --- | --- | --- | --- | --- | --- | --- | --- |
| 0.9 (≈ 2.4 µM) | > 30 | 26 | – | – | – | – | – | O=c1[nH]c2cc(Br)ccc2c2[nH]c(-c3ccccc3Cl)nc12 |
| 1 (≈ 2.57 µM) | 30 | > 30 | 19 | 1400 | 472 | 728 | 1.4 | O=c1[nH]c2cc(-c3ccccc3)ccc2c2nc(-c3c(F)cccc3Cl)[nH]c12 |
| 0.5 (≈ 1.18 µM) | 29 | > 30 | – | – | – | – | – | O=c1[nH]c2cc(-c3cccc(Cl)c3)ccc2c2nc(-c3c(F)cccc3Cl)[nH]c12 |
| 1 (≈ 2.69 µM) | > 30 | > 30 | – | – | – | – | – | O=c1[nH]c2cc(-c3ccccc3)ccc2c2nc(-c3ccccc3Cl)[nH]c12 |
